In brackets after ≈: the same amount, converted by molar mass.
How the values were obtained:
[1] = Intrinsic clearance in human hepatocytes after 120 mins by LC-MS/MS analysis; assay type: ADME, cell-based, Hepatocyte; details: read-out: CLH
[2] = Apparent permeability in MDCK cells; assay type: ADME, cell-based, Canis lupus familiaris; details: dog
[3] = Intrinsic clearance in rat hepatocytes after 120 mins by LC-MS/MS analysis; assay type: ADME, cell-based, Hepatocyte; details: read-out: CLH
[4] = Clearance in rat at 0.5 mg/kg, iv or 1 mg/kg, po; assay type: ADME, organism-based; details: in vivo
Procedure, shortened: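 Rat dosed iv at 0.5 mpk or po at 1 mpk, each as a solution in PEG400/H2O (60:40 (v/v)).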

[5] = Solubility of the compound in FaSSIF solution at 100 uM after overnight incubation by UPLC/DAD analysis; assay type: physicochemical
[6] = molecular target: Stimulator of interferon genes protein (Homo sapiens, UniProt Q86WV6); test: Displacement of [3H]cGAMP from full length human HAQ STING expressed in Trichopulsia ni membranes preincubated for 30 mins followed by [3H]cGAMP addition and measured after 60 mins by scintillation counting method; assay type: cell membranes
Stimulator of interferon genes protein, sequence (Q86WV6 whole entry, looked up): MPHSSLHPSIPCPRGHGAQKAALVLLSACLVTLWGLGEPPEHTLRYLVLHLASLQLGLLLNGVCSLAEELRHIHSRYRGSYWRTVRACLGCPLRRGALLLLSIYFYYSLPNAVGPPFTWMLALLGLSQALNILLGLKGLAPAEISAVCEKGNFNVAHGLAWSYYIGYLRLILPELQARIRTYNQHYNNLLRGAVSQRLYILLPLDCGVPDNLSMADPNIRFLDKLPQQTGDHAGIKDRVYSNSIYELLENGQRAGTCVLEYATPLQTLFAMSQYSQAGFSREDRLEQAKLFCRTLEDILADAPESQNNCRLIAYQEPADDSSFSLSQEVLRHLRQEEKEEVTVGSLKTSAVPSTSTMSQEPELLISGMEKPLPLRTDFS

Row | SMILES | CLint scaled [1] [mL/min/kg] | Papp [2] [×10⁻⁶ cm/s] | CLint scaled [3] [mL/min/kg] | clearance [4] [mL/min/kg] | solubility at 100 µM [5] [µM] | IC50 [6] [µM]
1 | CC(C)(C)c1ccc(N2C(=O)c3ccccc3[C@H](C(=O)O)[C@H]2c2ccc3c(c2)OCCO3)cc1Cl | 28 | 9 | 158 | 38 | 151 (≈ 74.3 µg/mL) | 
2 | CC(C)c1ccc(N2C(=O)c3ccccc3[C@H](C(=O)O)[C@H]2c2ccc3ccccc3c2)cc1 (racemic) |  |  |  |  |  | > 20
3 | N#Cc1ccc([C@@H]2[C@@H](C(=O)O)c3ccccc3C(=O)N2c2ccc3c(c2)CCC3)cc1 (racemic) |  |  |  |  |  | > 20
4 | CN(C)c1ccc([C@@H]2[C@@H](C(=O)O)c3ccccc3C(=O)N2c2ccc3c(c2)CCC3)cc1 (racemic) |  |  |  |  |  | > 20
5 | O=C(O)[C@H]1c2ccccc2C(=O)N(c2ccc3c(c2)CCC3)[C@@H]1c1ccc(Oc2ccccc2)cc1 (racemic) |  |  |  |  |  | > 20
6 | O=C(O)[C@H]1c2ccccc2C(=O)N(c2ccc3c(c2)CCC3)[C@@H]1c1ccc2c(c1)OC(F)(F)O2 (racemic) |  |  |  |  |  | > 20
7 | CC(C)(C)c1ccc(N2C(=O)c3cc(F)ccc3[C@H](CC(=O)O)[C@H]2c2ccc3c(c2)OCCO3)cc1Cl | 31 | 18 | 240 | 45 | 187 (≈ 98 µg/mL) | 

Reference: ChEMBL document CHEMBL4382292, “Discovery of a Novel cGAMP Competitive Ligand of the Inactive Form of STING” (ACS Med Chem Lett, 2019)
